Several values for one entry are separate records, joined by “and”; a condition that tells them apart may be missing. Equal entries are not always repeated.
Experiments:
[1] = Therapeutic index was determined against leukemia P388 cells in mice; assay type: cell-based; details: mouse
Procedure, shortened: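 CDF1 mice implanted ip with 10^6 P388 cells on day 0 and dosed ip on days 1 and 5 (saline, or saline plus Tween 80 suspension if insoluble); 6 treated and 10 control mice. % T/C from median survival. TI is optimal dose divided by MED (lowest dose giving % T/C above 120), per the NCI platinum analogue protocol.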

P388 [2] = test: Optimal dose against leukemia P388 in CDF1 mice; assay type: functional, cell-based; details: Mus musculus
Procedure, shortened: (§1)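 CDF1 [(BALB/c × DBA/2)F1] mice given 10^6 P388 cells ip on day 0; treatment ip on days 1 and 5; insoluble complexes suspended in physiological saline with a few drops of Tween 80. Groups of 6 treated and 10 control mice. Median survival of treated (T) and control (C) groups calculated; activity expressed as % T/C.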

P388 [3] = test: Toxic dose against leukemia P388 in CDF1 mice; assay type: functional, cell-based; details: Mus musculus; procedure, shortened: as §1
P388 [4] = test: Antitumor activity against leukemia P388 in CDF1 mice; assay type: functional, cell-based; details: Mus musculus; procedure, shortened: as §1
P388 [5] = test: Minimum effective dose (MED) against leukemia P388 in CDF1 mice; assay type: functional, cell-based; details: Mus musculus
Procedure, shortened: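 P388 model in CDF1 mice: 10^6 cells ip on day 0, ip dosing on days 1 and 5; 6 treated and 10 control mice per group. Median survival days give % T/C. MED is the lowest dose at which % T/C exceeded 120.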

0-Hexyl-1,3-diamine-platinum 2,2-dichloride [listing 1 of 2 here]
TI [1]: 4

0-Hexyl-1,3-diamine-platinum 2,2-dichloride [listing 2 of 2 here]
Optimal dose (P388 [2]): 6.25 mg/kg | Toxic dose (P388 [3]): 12.5 mg/kg | T/C (P388 [4]): 206% and 127% | MED (P388 [5]): 1.56 mg/kg

CISPLATIN [listing 1 of 2 here]
TI [1]: 4

CISPLATIN [listing 2 of 2 here]
Optimal dose (P388 [2]): 3.12 mg/kg | Toxic dose (P388 [3]): 12.5 mg/kg | T/C (P388 [4]): 230% (2×) and 134% (2×) | MED (P388 [5]): 0.78 mg/kg

amcha (cis-d)-2-(aminomethyl)cyclohexylamine platinum (II) complex [listing 1 of 5 here]
TI [1]: >= 16

amcha (cis-d)-2-(aminomethyl)cyclohexylamine platinum (II) complex [listing 2 of 5 here]
TI [1]: 32

amcha (cis-d)-2-(aminomethyl)cyclohexylamine platinum (II) complex [listing 3 of 5 here]
TI [1]: >= 4

amcha (cis-d)-2-(aminomethyl)cyclohexylamine platinum (II) complex [listing 4 of 5 here]
TI [1]: 16

amcha (cis-d)-2-(aminomethyl)cyclohexylamine platinum (II) complex [listing 5 of 5 here]
T/C (P388 [4]): 160% [middle of 8 runs] | MED (P388 [5]): < 0.39 mg/kg

amcha (cis-l)-2-(aminomethyl)cyclohexylamine platinum (II) complex [listing 1 of 6 here]
TI [1]: >= 32

amcha (cis-l)-2-(aminomethyl)cyclohexylamine platinum (II) complex [listing 2 of 6 here]
TI [1]: 32

amcha (cis-l)-2-(aminomethyl)cyclohexylamine platinum (II) complex [listing 3 of 6 here]
TI [1]: > 16

amcha (cis-l)-2-(aminomethyl)cyclohexylamine platinum (II) complex [listing 4 of 6 here]
TI [1]: > 8

amcha (cis-l)-2-(aminomethyl)cyclohexylamine platinum (II) complex [listing 5 of 6 here]
TI [1]: 8

amcha (cis-l)-2-(aminomethyl)cyclohexylamine platinum (II) complex [listing 6 of 6 here]
T/C (P388 [4]): 148% [middle of 11 runs] | MED (P388 [5]): < 0.78 mg kg-1 (3×) and < 1.56 mg kg-1 and 0.78 mg kg-1

amcha (trans-d)-2-(aminomethyl)cyclohexylamine platinum (II) complex [listing 1 of 5 here]
TI [1]: 16

amcha (trans-d)-2-(aminomethyl)cyclohexylamine platinum (II) complex [listing 2 of 5 here]
TI [1]: 64

amcha (trans-d)-2-(aminomethyl)cyclohexylamine platinum (II) complex [listing 3 of 5 here]
TI [1]: >= 64

amcha (trans-d)-2-(aminomethyl)cyclohexylamine platinum (II) complex [listing 4 of 5 here]
TI [1]: >= 16

amcha (trans-d)-2-(aminomethyl)cyclohexylamine platinum (II) complex [listing 5 of 5 here]
Toxic dose (P388 [3]): 100 mg kg-1 and > 100 mg kg-1 (2×) and > 200 mg kg-1 | T/C (P388 [4]): 160% [middle of 8 runs] | MED (P388 [5]): < 0.78 mg/kg

amcha (trans-l)-2-(aminomethyl)cyclohexylamine platinum (II) complex [listing 1 of 4 here]
TI [1]: 4

amcha (trans-l)-2-(aminomethyl)cyclohexylamine platinum (II) complex [listing 2 of 4 here]
TI [1]: 16

amcha (trans-l)-2-(aminomethyl)cyclohexylamine platinum (II) complex [listing 3 of 4 here]
TI [1]: >= 16

amcha (trans-l)-2-(aminomethyl)cyclohexylamine platinum (II) complex [listing 4 of 4 here]
Optimal dose (P388 [2]): 12.5 mg kg-1 (3×) and 25 mg kg-1 and > 25 mg kg-1 | T/C (P388 [4]): 158% [middle of 10 runs]

dach (cis)-1,2-cyclohexanediamine platinum (II) complex [listing 1 of 4 here]
TI [1]: >= 8

dach (cis)-1,2-cyclohexanediamine platinum (II) complex [listing 2 of 4 here]
TI [1]: 4

dach (cis)-1,2-cyclohexanediamine platinum (II) complex [listing 3 of 4 here]
TI [1]: 16

dach (cis)-1,2-cyclohexanediamine platinum (II) complex [listing 4 of 4 here]
Optimal dose (P388 [2]): 25 mg kg-1 (4×) and 12.5 mg kg-1 | T/C (P388 [4]): 144% [middle of 10 runs]

dach (trans-d)-1,2-cyclohexanediamine platinum (II) complex [listing 1 of 5 here]
TI [1]: 8

dach (trans-d)-1,2-cyclohexanediamine platinum (II) complex [listing 2 of 5 here]
TI [1]: 16

dach (trans-d)-1,2-cyclohexanediamine platinum (II) complex [listing 3 of 5 here]
TI [1]: 13

dach (trans-d)-1,2-cyclohexanediamine platinum (II) complex [listing 4 of 5 here]
TI [1]: >= 8

dach (trans-d)-1,2-cyclohexanediamine platinum (II) complex [listing 5 of 5 here]
T/C (P388 [4]): 151% [middle of 12 runs]

dach (trans-l)1,2-cyclohexanediamine platinum (II) complex [listing 1 of 2 here]
TI [1]: >= 4

dach (trans-l)1,2-cyclohexanediamine platinum (II) complex [listing 2 of 2 here]
Optimal dose (P388 [2]): 6.25 mg/kg | Toxic dose (P388 [3]): 25 mg/kg | MED (P388 [5]): < 1.56 mg/kg

dach (trans-l)-1,2-cyclohexanediamine platinum (II) complex [listing 1 of 4 here]
TI [1]: >= 16

dach (trans-l)-1,2-cyclohexanediamine platinum (II) complex [listing 2 of 4 here]
TI [1]: 8

dach (trans-l)-1,2-cyclohexanediamine platinum (II) complex [listing 3 of 4 here]
TI [1]: 4

dach (trans-l)-1,2-cyclohexanediamine platinum (II) complex [listing 4 of 4 here]
T/C (P388 [4]): 182% [middle of 10 runs]
